Data taken from the RNAGym collection of RNA variant scans (doi:10.1126/science.aae0568).
This sample holds only a part of the variants without activity.

B1: tRNA (parent)
chain: GUUCCGUUGGCGUAAUGGUAACGCGUCUCCCUCCUAAGGAGAAGACUGCGGGUUCGAGUCCCGUACGGAACG

Variants of: B1
Test: yeast fitness relative to wild type (ratio to wild type); higher = fitter; tRNA-Arg(CCU), competitive growth, 37 C, YPD
Method in brief: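 Variants of the tRNA-Arg(CCU) gene were chemically synthesised with a 3% per-site mutation rate across 69 sites and placed at the native genomic locus in Saccharomyces cerevisiae. Six parallel replicates of the pooled strains were competed in YPD at 37°C for 24 hours, and gene amplicons from the start and end populations were read by 100-nucleotide paired-end sequencing. Darwinian fitness relative to wild type was derived from changes in genotype frequencies. Genotypes required ≥ 100 starting reads, and estimates < 0.5 were set to 0.5.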

Variant | yeast fitness
GUUCCGUUGGCGUAAUGGUAACGCGUCUCCCUCCUAAGGAGAAGACUGCGGGUUUGAGUCCCGUACGGAUCG [C55U A70U] | 0.715
GUUCCGUUGGCGUAAUGGUAACGCGUCUCCCUCCUAAGGAGAAGACUGCGGGUUUGAGUACCGUUCGGAACG [C55U C60A A65U] | ≤ 0.5
GUUCCGUUGGCGUAAUGGUAACGCGUCUCCCUCCUAAGGAGAAGACUGCGGGUUUGAGUUCCGUACGGAACG [C55U C60U] | 0.584
GUUCCGUUGGCGUAAUGGUAACGCGUCUCCCUCCUAAGGAGAAGACUGCGGGUUUGAGUCACGUACGGAACG [C55U C61A] | 0.524
GUUCCGUUGGCGUAAUGGUAACGCGUCUCCCUCCUAAGGAGAAGACUGCGGGUUUGAGUCACGUGCGGAACG [C55U C61A A65G] | ≤ 0.5
GUUCCGUUGGCGUAAUGGUAACGCGUCUCCCUCCUAAGGAGAAGACUGCGGGUUUGAGUCACGUUCGGAACG [C55U C61A A65U] | 0.581
GUUCCGUUGGCGUAAUGGUAACGCGUCUCCCUCCUAAGGAGAAGACUGCGGGUUUGAGUCACGUACGCAACG [C55U C61A G68C] | ≤ 0.5
GUUCCGUUGGCGUAAUGGUAACGCGUCUCCCUCCUAAGGAGAAGACUGCGGGUUUGAGUCGCGUACGGAACG [C55U C61G] | ≤ 0.5
GUUCCGUUGGCGUAAUGGUAACGCGUCUCCCUCCUAAGGAGAAGACUGCGGGUUUGAGUCCAGUACGGAACG [C55U C62A] | 0.627
GUUCCGUUGGCGUAAUGGUAACGCGUCUCCCUCCUAAGGAGAAGACUGCGGGUUUGAGUCCGGUAAGGAACG [C55U C62G C66A] | 0.53
GUUCCGUUGGCGUAAUGGUAACGCGUCUCCCUCCUAAGGAGAAGACUGCGGGUUUGAGUCCCGUAGGGAACG [C55U C66G] | 0.668
GUUCCGUUGGCGUAAUGGUAACGCGUCUCCCUCCUAAGGAGAAGACUGCGGGUUUGAGUCCCGUAGGGACCG [C55U C66G A70C] | ≤ 0.5
GUUCCGUUGGCGUAAUGGUAACGCGUCUCCCUCCUAAGGAGAAGACUGCGGGUUUAAGUCCCGUACGGAACG [C55U G56A] | 0.735
GUUCCGUUGGCGUAAUGGUAACGCGUCUCCCUCCUAAGGAGAAGACUGCGGGUUUGAAUCCCGUACAGAACG [C55U G58A G67A] | 0.546
GUUCCGUUGGCGUAAUGGUAACGCGUCUCCCUCCUAAGGAGAAGACUGCGGGUUUGACUCCCGUACGGAACG [C55U G58C] | 0.842
GUUCCGUUGGCGUAAUGGUAACGCGUCUCCCUCCUAAGGAGAAGACUGCGGGUUUGACUCCCGUACGGUACG [C55U G58C A69U] | 0.537
GUUCCGUUGGCGUAAUGGUAACGCGUCUCCCUCCUAAGGAGAAGACUGCGGGUUUGAGUCCCAUACGGAUCG [C55U G63A A70U] | 0.551
GUUCCGUUGGCGUAAUGGUAACGCGUCUCCCUCCUAAGGAGAAGACUGCGGGUUUGAGUCCCAUAGGGAACG [C55U G63A C66G] | ≤ 0.5
GUUCCGUUGGCGUAAUGGUAACGCGUCUCCCUCCUAAGGAGAAGACUGCGGGUUUGAGUCCCCUACGGAACG [C55U G63C] | 0.567

Variant | yeast fitness
GUUCCGUUGGCGUAAUGGUAACGCGUCUCCCUCCUAAGGAGAAGACUGCGGGUUUGAGACCCGUACGGAACG [C55U U59A] | 0.891
GUUCCGUUGGCGUAAUGGUAACGCGUCUCCCUCCUAAGGAGAAGACUGCGGGUUUGAGACCCGUACGGAUCG [C55U U59A A70U] | 0.524
GUUCCGUUGGCGUAAUGGUAACGCGUCUCCCUCCUAAGGAGAAGACUGCGGGUUCAUGUCCCGUACGGAUCG [G56A A57U A70U] | ≤ 0.5
GUUCCGUUGGCGUAAUGGUAACGCGUCUCCCUCCUAAGGAGAAGACUGCGGGUUCAUGUCCGGUACGGAACG [G56A A57U C62G] | ≤ 0.5
GUUCCGUUGGCGUAAUGGUAACGCGUCUCCCUCCUAAGGAGAAGACUGCGGGUUCAAGUCCCGUCCGGAACG [G56A A65C] | 1.1
GUUCCGUUGGCGUAAUGGUAACGCGUCUCCCUCCUAAGGAGAAGACUGCGGGUUCAAGUCCCGUCCGGCACG [G56A A65C A69C] | ≤ 0.5
GUUCCGUUGGCGUAAUGGUAACGCGUCUCCCUCCUAAGGAGAAGACUGCGGGUUCAAGUCCCGUGCGGAACG [G56A A65G] | 1.01
GUUCCGUUGGCGUAAUGGUAACGCGUCUCCCUCCUAAGGAGAAGACUGCGGGUUCAAGUCCCGUGUGGAACG [G56A A65G C66U] | 0.763
GUUCCGUUGGCGUAAUGGUAACGCGUCUCCCUCCUAAGGAGAAGACUGCGGGUUCAAGUCCCGUUCAGAACG [G56A A65U G67A] | ≤ 0.5
GUUCCGUUGGCGUAAUGGUAACGCGUCUCCCUCCUAAGGAGAAGACUGCGGGUUCAAGUUCCGUACGGAACG [G56A C60U] | 0.845
GUUCCGUUGGCGUAAUGGUAACGCGUCUCCCUCCUAAGGAGAAGACUGCGGGUUCAAGUCUGGUACGGAACG [G56A C61U C62G] | ≤ 0.5
GUUCCGUUGGCGUAAUGGUAACGCGUCUCCCUCCUAAGGAGAAGACUGCGGGUUCAAGUCCGGGACGGAACG [G56A C62G U64G] | ≤ 0.5
GUUCCGUUGGCGUAAUGGUAACGCGUCUCCCUCCUAAGGAGAAGACUGCGGGUUCAAGUCCUGUACGGAACG [G56A C62U] | 0.967
GUUCCGUUGGCGUAAUGGUAACGCGUCUCCCUCCUAAGGAGAAGACUGCGGGUUCAAGUCCCGUAUGGAACG [G56A C66U] | 1.1
GUUCCGUUGGCGUAAUGGUAACGCGUCUCCCUCCUAAGGAGAAGACUGCGGGUUCAAAUCCCGUACGGAACG [G56A G58A] | 0.907
GUUCCGUUGGCGUAAUGGUAACGCGUCUCCCUCCUAAGGAGAAGACUGCGGGUUCAACUCCCGUACGGAACG [G56A G58C] | 0.95
GUUCCGUUGGCGUAAUGGUAACGCGUCUCCCUCCUAAGGAGAAGACUGCGGGUUCAACUCCCGAACGGGACG [G56A G58C U64A A69G] | 0.545
GUUCCGUUGGCGUAAUGGUAACGCGUCUCCCUCCUAAGGAGAAGACUGCGGGUUCAAGUCCCCUACGGAACG [G56A G63C] | 0.818
GUUCCGUUGGCGUAAUGGUAACGCGUCUCCCUCCUAAGGAGAAGACUGCGGGUUCAAGUCCCGUACAGAACG [G56A G67A] | 0.901
